Measurements from ChEMBL document CHEMBL1153378, “Synthesis and evaluation of myxochelin analogues as antimetastatic agents” (Bioorg Med Chem, 2009).
Activity calls are given as the source filed them. The rule behind the calls is not given here.

Experiments:
[1] = Antiinvasive activity against mouse 26-L5 cells assessed as inhibition of cell invasion at 2.5 uM by Matrigel assay; type: functional
[2] = Antiinvasive activity against mouse 26-L5 cells assessed as inhibition of cell invasion by Matrigel assay; type: functional, cell-based
[3] = Cytotoxicity against mouse 26-L5 cells after 24 hrs; type: functional, cell-based
Summary of the method: (§1)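 Murine colon 26-L5 carcinoma cells at 1 × 10⁴ cells/well in RPMI with 10% FCS and L-glutamine, exposed to test compound at various concentrations (DMSO solutions) for 24 h. Wells PBS-washed, crystal violet stain 30 min, dye extracted with 30% acetic acid, absorbance read at 590 nm. Mean ± SD; Student's two-tailed t-test vs control.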

[4] = Cytotoxicity against mouse 26-L5 cells at 7.5 uM after 24 hrs; type: functional; summary of the method: as §1
[5] = Cytotoxicity against mouse 26-L5 cells at 5.6 uM after 24 hrs; type: functional; summary of the method: as §1
[6] = target: 72 kDa type IV collagenase (Mus musculus) (UniProt P33434); experiment: Inhibition of MMP2 in mouse 26-L5 cells at 0.25 uM by gelatin based zymography assay; type: cell-based
Sequence of 72 kDa type IV collagenase (Mus musculus) (P33434 whole entry): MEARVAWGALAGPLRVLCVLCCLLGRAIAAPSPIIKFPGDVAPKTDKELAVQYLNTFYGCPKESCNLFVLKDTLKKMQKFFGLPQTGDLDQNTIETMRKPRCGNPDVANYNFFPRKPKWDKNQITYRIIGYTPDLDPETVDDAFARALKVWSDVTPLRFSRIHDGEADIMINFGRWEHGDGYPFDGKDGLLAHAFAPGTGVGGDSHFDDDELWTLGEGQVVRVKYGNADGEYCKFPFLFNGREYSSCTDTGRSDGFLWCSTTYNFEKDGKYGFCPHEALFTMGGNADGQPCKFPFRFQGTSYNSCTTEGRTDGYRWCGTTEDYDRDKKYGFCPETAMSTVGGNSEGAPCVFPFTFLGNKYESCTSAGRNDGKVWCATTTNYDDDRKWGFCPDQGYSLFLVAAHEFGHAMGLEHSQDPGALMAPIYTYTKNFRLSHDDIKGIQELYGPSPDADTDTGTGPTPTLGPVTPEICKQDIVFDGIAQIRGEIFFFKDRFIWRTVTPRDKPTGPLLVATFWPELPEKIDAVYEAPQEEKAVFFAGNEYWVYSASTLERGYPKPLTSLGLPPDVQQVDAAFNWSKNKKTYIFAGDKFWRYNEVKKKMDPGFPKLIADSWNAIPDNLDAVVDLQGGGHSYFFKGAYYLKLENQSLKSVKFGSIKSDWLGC
Summary of the method: (§2)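 Gelatin zymography: conditioned medium of colon 26-L5 cells run non-reducing on 10% SDS–PAGE with 0.1% gelatin. Gels rinsed twice 1 h at room temperature (50 mM Tris–HCl, 2.5% Triton X-100, 5 mM CaCl₂, 0.05% NaN₃), strips incubated 24 h at 37 °C in reaction buffer with test compound at various concentrations, then Coomassie stained. Mean ± SD, two-tailed t-test.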

Mus musculus [7] = experiment: Toxicity in mouse 26-L5 cells xenografted BALB/c mouse assessed as body weight loss at 50 mg/kg, ip dosed once daily for 14 days; type: organism-based; set-up: dose 50 mg/kg, route intraperitoneal; settings: in vivo, 336 h
Summary of the method: (§3)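 BALB/c mice injected iv via tail vein with colon 26-L5 cells in cold PBS; compound given ip at 50 mg/kg (1 mg/mouse in 200 µL PBS); controls received 200 µL PBS. Body weight followed; mice killed 14 days after inoculation, lungs fixed in Bouin's solution, surface colonies counted under dissecting microscope. Student's two-tailed t-test.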

[8] = target: Matrix metalloproteinase-9 (Mus musculus) (UniProt P41245); experiment: Inhibition of MMP9 in mouse 26-L5 cells at 0.25 uM by gelatin based zymography assay; type: cell-based; summary of the method: as §2
Sequence of Matrix metalloproteinase-9 (Mus musculus) (P41245 whole entry): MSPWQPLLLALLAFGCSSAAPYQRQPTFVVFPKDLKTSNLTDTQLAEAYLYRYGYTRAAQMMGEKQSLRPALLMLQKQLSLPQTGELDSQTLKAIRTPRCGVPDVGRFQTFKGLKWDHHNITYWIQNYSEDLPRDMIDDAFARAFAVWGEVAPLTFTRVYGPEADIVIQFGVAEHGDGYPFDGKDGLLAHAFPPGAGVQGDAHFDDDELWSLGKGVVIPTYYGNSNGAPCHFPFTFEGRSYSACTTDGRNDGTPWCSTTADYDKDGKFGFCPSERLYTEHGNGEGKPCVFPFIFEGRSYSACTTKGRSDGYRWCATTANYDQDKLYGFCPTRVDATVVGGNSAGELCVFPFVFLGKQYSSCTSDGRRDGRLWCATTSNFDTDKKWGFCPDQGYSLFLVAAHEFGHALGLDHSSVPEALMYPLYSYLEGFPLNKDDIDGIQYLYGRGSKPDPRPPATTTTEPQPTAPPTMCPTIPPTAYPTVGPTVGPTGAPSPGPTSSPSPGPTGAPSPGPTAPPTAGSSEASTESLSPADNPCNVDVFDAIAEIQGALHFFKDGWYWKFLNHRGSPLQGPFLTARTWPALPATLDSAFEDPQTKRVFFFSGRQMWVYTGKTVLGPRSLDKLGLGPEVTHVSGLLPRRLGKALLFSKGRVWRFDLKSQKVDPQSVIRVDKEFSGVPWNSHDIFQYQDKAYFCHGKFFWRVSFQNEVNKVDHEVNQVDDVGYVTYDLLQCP

[9] = Antimetastatic activity against mouse 26-L5 cells xenografted BALB/c mouse assessed as inhibition of lung tumor metastasis at 50 mg/kg, ip dosed once daily for 14 days; type: functional; settings: 336 h, route intraperitoneal; summary of the method: as §3
Mus musculus [10] = species on record: Mus musculus; experiment: Inhibition of mouse 26-L5 cells adhesion to extracellular matrix proteins at 2.5 uM after 24 hrs by crystal violet assay; type: functional
Summary of the method: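 Colon 26-L5 cells pre-treated with compound 24 h at 37 °C, 5% CO₂, then resuspended in RPMI/10% FCS/L-glutamine and seeded at 4 × 10⁴ cells/well on fibronectin- or Matrigel-coated wells. Attachment 1 h at 37 °C; non-adherent cells aspirated; adherent cells fixed in 20% formalin 4 °C 1 h, crystal violet stained 30 min. Mean ± SD, two-tailed t-test.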

Mus musculus [11] = species on record: Mus musculus; experiment: Inhibition of cell migration of mouse 26-L5 cells at 2.5 uM by Matrigel assay; type: functional
[12] = target: 72 kDa type IV collagenase (Mus musculus) (UniProt P33434); experiment: Inhibition of MMP2 in mouse 26-L5 cells at 2.5 uM by gelatin based zymography assay; type: cell-based; summary of the method: as §2
[13] = target: Matrix metalloproteinase-9 (Mus musculus) (UniProt P41245); experiment: Inhibition of MMP9 in mouse 26-L5 cells at 2.5 uM by gelatin based zymography assay; type: cell-based; summary of the method: as §2

O=C(NCCCCCNC(=O)c1cccc(O)c1O)c1cccc(O)c1O
inhibition at 2.5 µM [1]: 45%
IC50 [2]: > 2500 nM
IC50 [3]: 2700 nM

NC(=O)[C@H](CCCCNC(=O)c1cccc(O)c1O)NC(=O)c1ccccc1
IC50 [2]: 260 nM
inhibition at 7.5 µM [4]: 0%
IC50 [3]: > 7500 nM

COC(=O)[C@H](CCNC(=O)c1cccc(O)c1O)NC(=O)c1cccc(O)c1O
inhibition at 2.5 µM [1]: 40%
IC50 [2]: > 2500 nM
inhibition at 7.5 µM [4]: 13%
IC50 [3]: > 7500 nM

COC(=O)[C@H](CCCNC(=O)c1cccc(O)c1O)NC(=O)c1cccc(O)c1O
IC50 [2]: 2500 nM
inhibition at 7.5 µM [4]: 45%
IC50 [3]: > 7500 nM

COC(=O)[C@H](CCCCNC(=O)c1cccc(OC)c1OC)NC(=O)c1cccc(OC)c1OC
inhibition at 2.5 µM [1]: 25%
IC50 [2]: > 2500 nM
inhibition at 7.5 µM [4]: 0%
IC50 [3]: > 7500 nM

N#C[C@H](CCCCNC(=O)c1cccc(O)c1O)NC(=O)c1cccc(O)c1O
inhibition at 2.5 µM [1]: 45%
IC50 [2]: > 2500 nM
IC50 [3]: 7500 nM

O=C(NCCCC[C@H](CO)NC(=O)c1cccc(O)c1O)c1cccc(O)c1O
IC50 [2]: 2200 nM
inhibition at 7.5 µM [4]: 30%
IC50 [3]: > 7500 nM

COC(=O)[C@H](CCCCNC(=O)c1ccccc1)NC(=O)c1cccc(O)c1O
inhibition at 2.5 µM [1]: 0%
IC50 [2]: > 2500 nM
inhibition at 7.5 µM [4]: 0%
IC50 [3]: > 7500 nM

COC(=O)[C@H](CCCCNC(=O)c1cccc(O)c1O)NC(C)=O
IC50 [2]: 2400 nM
inhibition at 7.5 µM [4]: 0%
IC50 [3]: > 7500 nM

O=C(NCCCC[C@@H](CNC(=O)c1cccc(O)c1O)NC(=O)c1cccc(O)c1O)c1cccc(O)c1O
IC50 [2]: 520 nM
IC50 [3]: > 5600 nM
inhibition at 5.6 µM [5]: 0%

NC(=O)[C@H](CCCCNC(=O)c1cccc(O)c1O)NC(=O)c1cccc(O)c1O
IC50 [2]: 91 nM
inhibition [6]: 44%
Activity (Mus musculus [7]): Non-toxic
inhibition at 7.5 µM [4]: 0%
IC50 [3]: > 7500 nM
inhibition [8]: 33%
inhibition in vivo at 50 mg/kg [9]: 35%
inhibition (Mus musculus [10]): inactive
inhibition (Mus musculus [11]): inactive

COC(=O)[C@H](CCCCNC(=O)c1cccc(O)c1O)NC(=O)c1cccc(O)c1O
IC50 [2]: 1500 nM
inhibition at 7.5 µM [4]: 10%
IC50 [3]: > 7500 nM

O=C(NCCCC[C@H](NC(=O)c1cccc(O)c1O)C(=O)O)c1cccc(O)c1O
inhibition at 2.5 µM [1]: 30%
IC50 [2]: > 2500 nM
inhibition at 7.5 µM [4]: 0%
IC50 [3]: > 7500 nM

O=C(NCCCC[C@@H](CO)NC(=O)c1cccc(O)c1O)c1cccc(O)c1O
IC50 [2]: 590 nM
inhibition at 7.5 µM [4]: 20%
inhibition [12]: 35%
IC50 [3]: > 7500 nM
inhibition [13]: 39%
inhibition (Mus musculus [10]): inactive
inhibition (Mus musculus [11]): inactive

COC(=O)[C@H](CCCCNC(=O)c1cccc(O)c1O)NC(=O)c1ccccc1
IC50 [2]: 1000 nM
inhibition at 7.5 µM [4]: 0%
IC50 [3]: > 7500 nM

O=C(NCCCC[C@H](NC(=O)c1cccc(O)c1O)C(=O)NO)c1cccc(O)c1O
IC50 [2]: 980 nM
inhibition at 7.5 µM [4]: 0%
IC50 [3]: > 7500 nM

COC(=O)[C@H](CCCCCNC(=O)c1cccc(O)c1O)NC(=O)c1cccc(O)c1O
IC50 [2]: 1700 nM
IC50 [3]: 1600 nM

NC[C@H](CCCCNC(=O)c1cccc(O)c1O)NC(=O)c1cccc(O)c1O
IC50 [2]: 730 nM
inhibition at 7.5 µM [4]: 40%
IC50 [3]: > 7500 nM
